Measurements published in ChEMBL document CHEMBL1124666, “Novel linked antiviral and antitumor agents related to netropsin and distamycin: synthesis and biological evaluation” (1989).
Values after ≈ are worked out from the molar mass of the structure shown.

Experiments:
Calf thymus DNA = assay: Relative binding constant to calf thymus DNA; assay type: nucleic-acid assay; conditions: Bos taurus
Procedure, shortened: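 Ethidium displacement: Tris-EDTA buffer pH 8 with 1.3 μM ethidium bromide and calf thymus DNA (1.35 μM final); drug aliquots added, fluorescence read after a few minutes' equilibration (excitation 525 nm, emission 600 nm). Drug level giving 50% fluorescence decrease converted to relative binding constant taking ethidium binding constant as 10^7 M-1.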

Vaccinia virus [1] = assay: Minimum inhibitory concentration against vaccinia virus in Vero cell cultures of experiment 2; assay type: functional; conditions: Orthopoxvirus vaccinia
Vaccinia virus [2] = assay: Minimum inhibitory concentration against vaccinia virus embryonic skin muscle cell cultures; assay type: functional; conditions: Orthopoxvirus vaccinia
Raji = assay: Inhibitory effect on the proliferation of human B lymphoblast (Raji ) cells; assay type: functional; conditions: read-out: ID50 (the source's name)
FM3A = assay: Inhibitory effect on the proliferation of murine mammary carcinoma (FM3A ) cells; assay type: functional; conditions: Mus musculus, read-out: ID50 (the source's name)
Human alphaherpesvirus 2 = assay: Minimum inhibitory concentration against Herpes simplex virus 2(G); assay type: functional
Vaccinia virus [3] = assay: Minimum inhibitory concentration against vaccinia virus in primary rabbit kidney cell cultures of experiment 1; assay type: functional; conditions: Orthopoxvirus vaccinia
Vaccinia virus [4] = assay: Minimum inhibitory concentration against vaccinia virus in Vero cell cultures of experiment 1; assay type: functional; conditions: Orthopoxvirus vaccinia
P388 = assay: Inhibitory effect on the proliferation of murine leukemia (P388) cells; assay type: functional; conditions: Mus musculus, read-out: ID50 (the source's name)
Vaccinia virus [5] = assay: (§1) Minimum inhibitory concentration against vaccinia virus in primary rabbit kidney cell cultures of experiment 2; assay type: functional, Orthopoxvirus vaccinia; conditions: Orthopoxvirus vaccinia; read-out: MIC
Vaccinia virus [6] = assay: Minimum cytotoxic concentration against vaccinia virus in HeLa cell cultures; assay type: functional; conditions: Orthopoxvirus vaccinia
Vaccinia virus [7] = assay: Minimum cytotoxic concentration against vaccinia virus in Vero cell cultures; assay type: functional; conditions: Orthopoxvirus vaccinia
[8] = Inhibition of Moloney Murine Leukemia Associated Reverse Transcriptase; assay type: functional, Mus musculus
[9] = tested on: Vesicular stomatitis virus; assay: Minimum inhibitory concentration against Vesicular stomatitis virus; assay type: functional
Vaccinia virus [10] = assay: Minimum cytotoxic concentration against vaccinia virus in primary rabbit kidney cell cultures; assay type: functional; conditions: Orthopoxvirus vaccinia
Human alphaherpesvirus 1 = assay: Minimum inhibitory concentration against Herpes simplex virus 1(KOS); assay type: functional
Vaccinia virus [11] = assay: Minimum cytotoxic concentration against vaccinia virus embryonic skin muscle cell cultures; assay type: functional; conditions: Orthopoxvirus vaccinia
L1210 = assay: Inhibitory effect on the proliferation of murine leukemia (L1210 ) cells; assay type: functional; conditions: Mus musculus, read-out: ID50 (the source's name)
Vaccinia virus [12] = assay: as §1; assay type: functional; conditions: Orthopoxvirus vaccinia
[13] = Inhibitory effect on the proliferation of human T-lymphoblast (Molt/4F ) cells; assay type: functional; conditions: read-out: ID50 (the source's name)
Vaccinia virus [14] = assay: Minimum inhibitory concentration against Vaccinia virus; assay type: functional; conditions: Orthopoxvirus vaccinia
[15] = Minimum cytotoxic concentration in primary rabbit kidney (PRK) cell cultures; assay type: functional, Oryctolagus cuniculus
Vaccinia virus [16] = assay: Minimum inhibitory concentration against vaccinia virus in HeLa cell cultures; assay type: functional; conditions: Orthopoxvirus vaccinia

Row | Compound | Binding constant (Calf thymus DNA) [M⁻¹] | MIC (Vaccinia virus [1]) [µg/mL] | MIC (Vaccinia virus [2]) [µg/mL] | IC50 (Raji) [µg/mL] | IC50 (FM3A) [µg/mL] | MIC (Human alphaherpesvirus 2) [µg/mL] | MIC (Vaccinia virus [3]) [µg/mL] | MIC (Vaccinia virus [4]) [µg/mL] | IC50 (P388) [µg/mL] | MIC (Vaccinia virus [5]) [µg/mL] | MCC (Vaccinia virus [6]) [µg/mL] | MCC (Vaccinia virus [7]) [µg/mL] | ID50 [8] [µg/mL] | MIC [9] [µg/mL] | MCC (Vaccinia virus [10]) [µg/mL] | MIC (Human alphaherpesvirus 1) [µg/mL] | MCC (Vaccinia virus [11]) [µg/mL] | IC50 (L1210) [µg/mL] | MIC (Vaccinia virus [12]) [µg/mL] | MIC (Vaccinia virus [14]) [µg/mL] | also measured
1 | Cn1cc(NC(=O)c2cc(NC(=O)CNC(=N)N)cn2C)cc1C(=O)NCCC(=N)N | 1.9e+07 |  |  |  |  |  |  |  |  |  |  |  |  |  |  |  |  |  |  |  | 
2 | Cl.Cl.Cn1cc(NC(=O)c2cc(NC(=O)CCCCCCCC(=O)Nc3cc(C(=O)Nc4cc(C(=O)NCCC(=N)N)n(C)c4)n(C)c3)cn2C)cc1C(=O)NCCC(=N)N | 9e+06 | 70 | 0.7 | 4.36 | 32 | > 40 | 7 | 40 | 0.75 | 20 | > 200 | > 200 | 34.2 | > 100 | > 100 | > 40 | > 100 | 10.8 | 7 | 0.2 | IC50 [13]: 3.3 µg/mL; MCC [15]: >100 µg/mL
3 | Cl.Cl.Cn1cc(NC(=O)c2cc(NC(=O)CCCCCCC(=O)Nc3cc(C(=O)Nc4cc(C(=O)NCCC(=N)N)n(C)c4)n(C)c3)cn2C)cc1C(=O)NCCC(=N)N | 2.5e+07 | 7 | 0.07 | 2.14 | 3.15 | > 10 | 0.7 | 7 | 0.7 | 2 | > 200 | > 40 | 21.3 | > 10 | > 40 | > 10 | > 200 | 3.34 | 2 | 0.2 | IC50 [13]: 1.74 µg/mL; MCC [15]: >10 µg/mL
4 | Nc1ncnc2c1ccn2[C@@H]1O[C@H](CO)[C@@H](O)[C@H]1O [TUBERCIDIN] |  | 0.02 (≈ 0.0751 µM) | 0.07 (≈ 0.263 µM) |  |  | > 0.4 | > 0.1 | 0.02 (≈ 0.0751 µM) |  | 0.2 (≈ 0.751 µM) | > 1 | > 0.4 |  | 0.2 (≈ 0.751 µM) | > 0.4 | > 0.4 | > 0.1 |  | 0.2 (≈ 0.751 µM) | > 0.1 | MCC [15]: >1 µg/mL
5 | Cl.Cl.Cn1cc(NC(=O)c2cc(NC(=O)c3cc(NC(=O)CCC(=O)Nc4cc(C(=O)Nc5cc(C(=O)Nc6cc(C(=O)NCCC(=N)N)n(C)c6)n(C)c5)n(C)c4)cn3C)cn2C)cc1C(=O)NCCC(=N)N |  | > 4 | > 4 | 41.4 | 4.29 |  | > 4 | > 4 | > 20 | > 10 | > 20 | > 4 | >400 |  | > 4 |  | > 4 | > 100 | > 4 |  | IC50 [13]: 2.85 µg/mL
6 | Cn1cc(NC(=O)c2cc(NC(=O)c3cc(NC=O)cn3C)cn2C)cc1C(=O)NCCC(=N)N [STALLIMYCIN] | 8e+06 |  |  | 24 (≈ 49.8 µM) | 31 (≈ 64.4 µM) |  |  |  | > 20 |  |  |  |  |  |  |  |  | 27 (≈ 56.1 µM) |  |  | 
7 | Cl.Cl.Cn1cc(NC(=O)c2cc(NC(=O)CCCCCCCCCCC(=O)Nc3cc(C(=O)Nc4cc(C(=O)NCCC(=N)N)n(C)c4)n(C)c3)cn2C)cc1C(=O)NCCC(=N)N | 2.2e+07 |  | 0.2 |  |  | 7 | 2 | > 40 | 4.8 |  | > 40 | > 100 | 9.1 | > 10 | > 40 | > 10 | > 40 |  |  | 2 | MIC (Vaccinia virus [16]): 2 µg/mL; MCC [15]: >40 µg/mL
8 | Cl.Cl.Cn1cc(NC(=O)c2cc(NC(=O)CCCCC(=O)Nc3cc(C(=O)Nc4cc(C(=O)NCCC(=N)N)n(C)c4)n(C)c3)cn2C)cc1C(=O)NCCC(=N)N | 1e+07 | 2 | 7 | 13.3 | 57.8 | > 10 | 100 | 1 | 1.05 | 0.7 | > 400 | > 400 | 57.2 | > 10 | > 40 | > 10 | 100 | 24.3 | 2 | 0.7 | IC50 [13]: 5.62 µg/mL; MCC [15]: >40 µg/mL
